In ChEMBL document CHEMBL4706514, “PSNCBAM-1 analogs: Structural evolutions and allosteric properties at cannabinoid CB1 receptor” (Eur J Med Chem, 2020):
The source made the active and inactive calls. The calls are words filed in the database; no cut-off is given here.

Assays:
[1] = target: Cannabinoid receptor 1 (Homo sapiens) (UniProt P21554); experiment: Inverse agonist activity at human CB1 receptor expressed in CHO cell membranes assessed as decrease in cellular response at 0.001 to 10 uM after 90 mins by [35S]-GTPgammaS binding based liquid scintillation spectrometric method relative to control; format: functional; design: scale not given: the % may be the effect or the level left; conditions: Cell membrane, dose 0.001-10 µM
Cannabinoid receptor 1 (Homo sapiens), sequence (P21554 whole entry): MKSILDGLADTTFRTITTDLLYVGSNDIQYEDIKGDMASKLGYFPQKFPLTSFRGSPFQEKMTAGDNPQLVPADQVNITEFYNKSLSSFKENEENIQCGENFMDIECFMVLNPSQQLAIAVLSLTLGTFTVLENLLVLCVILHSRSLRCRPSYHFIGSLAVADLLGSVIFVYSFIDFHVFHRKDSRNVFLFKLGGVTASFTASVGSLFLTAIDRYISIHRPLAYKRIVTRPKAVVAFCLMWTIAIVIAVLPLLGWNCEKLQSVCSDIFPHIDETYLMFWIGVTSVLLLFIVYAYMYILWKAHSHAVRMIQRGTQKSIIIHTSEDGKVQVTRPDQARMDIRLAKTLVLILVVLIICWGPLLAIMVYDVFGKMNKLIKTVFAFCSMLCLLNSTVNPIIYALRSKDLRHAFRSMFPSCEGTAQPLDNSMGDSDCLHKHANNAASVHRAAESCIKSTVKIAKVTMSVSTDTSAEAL
Method in brief: (§1)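 Compound alone, 1 nM to 10 µM (from 10.00 mM DMSO stocks; 0.1% DMSO per tube), incubated 90 min at 30 °C with hCB1-CHO membranes (50.0 µg protein/tube). Buffer: 50 mM Tris, 10 mM MgCl2, 100 mM NaCl, 0.2 mM EDTA, 1 mM DTT, pH 7.4, with [35S]GTPγS 0.1 nM and GDP 30 µM. Read by filtration and scintillation counting. Response expressed as % change from vehicle basal stimulation. Six independent experiments, each in duplicate.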

[2] = target: Cannabinoid receptor 1 (Homo sapiens) (UniProt P21554); experiment: Positive allosteric modulation of human CB1 receptor expressed in CHO cell membranes assessed as increase in binding [3H]CP55940 to the receptor up to 10 uM after 60 mins by liquid scintillation spectrometric method relative to control; conditions: Cell membrane, filed as positive allosteric modulator, dose microM <=10, time 60.0 min
Method in brief: (§2)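 Membranes from CHO cells stably expressing human CB1 (50.0 µg protein/tube) incubated 60 min at 37 °C with [3H]CP55940 0.700 nM and compound 1 nM to 10 µM (from 10.00 mM DMSO stocks; 0.1% DMSO). Ended with ice-cold Tris buffer and vacuum filtration, six washes. Filters oven-dried, then scintillation counted. Six independent experiments in duplicate; one-sample t-test against zero.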

[3] = target: Cannabinoid receptor 1 (Homo sapiens) (UniProt P21554); experiment: Positive allosteric modulation of human CB1 receptor expressed in CHO cell membranes assessed as increase in binding [3H]CP55940 to the receptor after 60 mins by liquid scintillation spectrometric method; conditions: Cell membrane, filed as positive allosteric modulator, dose 1-10000 nM; method in brief: as §2
[4] = target: Cannabinoid receptor 1 (Homo sapiens) (UniProt P21554); experiment: Negative allosteric modulation of human CB1 receptor expressed in CHO cell membranes assessed as decrease in CP55940-induced agonist activity at 1 uM after 90 mins by [35S]-GTPgammaS binding based liquid scintillation spectrometric method relative to control; format: functional; design: scale not given: the % may be the effect or the level left; conditions: Cell membrane
Method in brief: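 Test compound held fixed at 1 µM (from 10.00 mM DMSO stock) against CP55940 0.1 nM to 1 µM. Incubated with hCB1-CHO membranes (50.0 µg protein/tube, 0.1% DMSO) for 90 min at 30 °C, with [35S]GTPγS 0.1 nM and GDP 30 µM in Tris/MgCl2/NaCl/EDTA/DTT buffer, pH 7.4. Bound label filtered and counted. Data taken as % change over vehicle basal; mean of six experiments in duplicate.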

[5] = target: Cannabinoid receptor 1 (Homo sapiens) (UniProt P21554); experiment: Inverse agonist activity at human CB1 receptor expressed in CHO cell membranes assessed as decrease in cellular response up to 1 uM after 90 mins by [35S]-GTPgammaS binding based liquid scintillation spectrometric method; format: functional; conditions: Cell membrane, dose microM <=1, time 90.0 min; method in brief: as §1
[6] = target: Cannabinoid receptor 2 (Homo sapiens) (UniProt P34972); experiment: Positive allosteric modulation of human CB2 receptor expressed in CHO cell membranes assessed as increase in binding [3H]CP55940 to the receptor at 0.001 to 10 uM after 60 mins by liquid scintillation spectrometric method; conditions: Cell membrane, dose 0.001-10 µM
Cannabinoid receptor 2 (Homo sapiens), sequence (P34972 whole entry): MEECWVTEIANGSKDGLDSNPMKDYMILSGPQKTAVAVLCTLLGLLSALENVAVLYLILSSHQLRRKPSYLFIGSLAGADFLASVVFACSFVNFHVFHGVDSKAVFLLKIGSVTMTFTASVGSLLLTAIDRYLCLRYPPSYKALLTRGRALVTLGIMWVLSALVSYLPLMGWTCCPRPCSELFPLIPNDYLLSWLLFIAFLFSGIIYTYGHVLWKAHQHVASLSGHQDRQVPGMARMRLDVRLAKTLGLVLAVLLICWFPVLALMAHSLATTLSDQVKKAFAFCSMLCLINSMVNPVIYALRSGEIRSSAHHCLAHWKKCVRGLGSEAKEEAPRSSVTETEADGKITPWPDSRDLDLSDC
Method in brief: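 Human CB2 stably expressed in CHO cells; membranes at 50.0 µg protein/tube with [3H]CP55940 0.700 nM and compound 1 nM to 10 µM (0.1% DMSO). Incubated 60 min at 37 °C, then filtered under vacuum with ice-cold Tris buffer and scintillation counted. Six independent experiments, each in duplicate.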

[7] = target: Cannabinoid receptor 1 (Homo sapiens) (UniProt P21554); experiment: Negative allosteric modulation of human CB1 receptor expressed in CHO cell membranes assessed as decrease in CP55940-induced agonist activity at 100 nM after 90 mins by [35S]-GTPgammaS binding based liquid scintillation spectrometric method; format: functional; conditions: Cell membrane, filed as negative allosteric modulator
[8] = target: Cannabinoid receptor 1 (Homo sapiens) (UniProt P21554); experiment: Inverse agonist activity at human CB1 receptor expressed in CHO cell membranes assessed as decrease in cellular response >1 uM after 90 mins by [35S]-GTPgammaS binding based liquid scintillation spectrometric method; format: functional; design: scale not given: the % may be the effect or the level left; conditions: Cell membrane, dose microM >1, time 90.0 min; method in brief: as §1
[9] = target: Cannabinoid receptor 1 (Homo sapiens) (UniProt P21554); experiment: Positive allosteric modulation of human CB1 receptor expressed in CHO cell membranes assessed as increase in binding [3H]CP55940 to the receptor at 1 uM after 60 mins by liquid scintillation spectrometric method relative to control; conditions: Cell membrane; method in brief: as §2
[10] = target: Cannabinoid receptor 2 (Homo sapiens) (UniProt P34972); experiment: Binding affinity to human CB2 receptor expressed in CHO cell membranes assessed as displacement of [3H]CP55940 from the receptor > 1 uM after 60 mins by liquid scintillation spectrometric method; conditions: Cell membrane, dose microM >1, time 60.0 min
[11] = target: Cannabinoid receptor 1 (Homo sapiens) (UniProt P21554); experiment: Inverse agonist activity at human CB1 receptor expressed in CHO cell membranes assessed as decrease in cellular response up to 10 uM after 90 mins by [35S]-GTPgammaS binding based liquid scintillation spectrometric method; format: functional; conditions: Cell membrane, dose microM <=10, time 90.0 min; method in brief: as §1
[12] = target: Cannabinoid receptor 1 (Homo sapiens) (UniProt P21554); experiment: Positive allosteric modulation of human CB1 receptor expressed in CHO cell membranes assessed as increase in binding [3H]CP55940 to the receptor at 10 uM after 60 mins by liquid scintillation spectrometric method relative to control; conditions: Cell membrane; method in brief: as §2

Row | Activity [2] | Activity [3] | Activity [4] | Compound | also measured
1 | 70% | Dose-dependent effect | – | O=C(Nc1ccc(F)cc1)Nc1cccc(-c2cccc(N3CCCC3)c2)c1 | Activity ([1]; filed as inverse agonist): 45%
2 | 60% | Dose-dependent effect | inactive | O=C(Nc1ccc(Cl)cc1)Nc1cccc(Nc2cccc(N3CCCC3)n2)n1 | Activity [11]: inactive

Continued, compound first:

Row | Compound | Activity [2] | Activity [3] | Activity [4] | also measured
3 | O=C(Nc1ccc(Cl)cc1)Nc1cccc(Nc2ccc(F)cc2)c1 | 90% | Dose-dependent effect | 30% | Activity [5]: inactive; Activity [6]: inactive; Activity [7]: Active; Activity [8]: 35%
4 | O=C(Nc1ccc(Cl)cc1)Nc1cccc(Nc2ccccc2)c1 | 90% | Dose-dependent effect | – | Activity [1]: 30%
5 | O=C(Nc1ccc(Cl)cc1)Nc1cccc(-c2cccc(N3CCCCC3)c2)c1 | – | – | 30% | Activity [5]: inactive; Activity [9]: 40%; Displacement [10]: Active; Activity [8]: 30%
6 | O=C(Nc1ccc(Cl)cc1)Nc1cccc(Nc2cccc(N3CCCCC3)n2)n1 | 50% | Dose-dependent effect | inactive | Activity [11]: inactive
7 | O=C(CCc1ccc(Cl)cc1)Nc1cccc(-c2cccc(N3CCCC3)c2)c1 | – | – | – | Activity [12]: inactive
8 | O=C(Nc1ccc(Cl)cc1)Nc1cccc(Nc2ccccn2)c1 | 170% | Dose-dependent effect | – | Activity [1]: 30%
